Active and inactive are the calls of the source. The calls are words filed in the database; no cut-off is given here.
Tests used:
[1] = Antiproliferative activity against human HMEC1 cells; assay type: cell-based; conditions: HMEC-1
Method in brief: (§1)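 Antiproliferative testing against human HL-60 myeloid leukemia, HCT-116 colon adenocarcinoma and HMEC-1 microvascular endothelial cells; each experiment run independently at least three times, values given with SD.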

HCT-116 = experiment: Antiproliferative activity against human HCT116 cells; assay type: functional, cell-based; method in brief: as §1
HL-60 = experiment: Antiproliferative activity against human HL60 cells; assay type: functional, cell-based; method in brief: as §1
CCRF S-180 [2] = experiment: Antitumor activity in mouse implanted with S180 cells at 100 mg/kg, ip after 7 days; assay type: functional; conditions: CCRF S-180, ip, 168 h, route intraperitoneal
Method in brief: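 Mice bearing transplanted S180 sarcoma dosed i.p. daily for 4–7 days (10 per group, saline control group of 20); animals then euthanized, tumors excised and weighed; inhibition rate from tumor weight versus saline controls; significance p < 0.01.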

HMEC-1 [3] = experiment: Effect on alteration in morphology of HMEC1 cells at 1 uM after 30 mins; assay type: functional, cell-based; conditions: Homo sapiens
Method in brief: (§2)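 HMEC-1 cells grown on slides, exposed 30 min at 1 μM, fixed in 3% formaldehyde, permeabilized with 0.1% Triton X-100, stained with primary antibody then Alexa488 secondary; nuclei counterstained with DAPI in mounting medium; imaged by confocal microscopy.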

Mus musculus [4] = experiment: Effect on body weight in mouse implanted with S180 cells at 100 mg/kg, ip after 7 days; assay type: functional, CCRF S-180; conditions: route intraperitoneal
Method in brief: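 S180 sarcoma-bearing mice given daily i.p. doses for 4–7 days, 10 mice per group with saline controls; body weight recorded at start and end, surviving mice counted at end of treatment.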

Tubulin = experiment: Inhibition of tubulin polymerization; assay type: protein-complex assay, Homo sapiens
HMEC-1 [5] = experiment: Disruption of cytoskeleton in HMEC1 cells at 1 uM after 30 mins; assay type: functional, cell-based; conditions: Homo sapiens; method in brief: as §2
Mus musculus [6] = experiment: Toxicity in mouse implanted with S180 cells at 10 mg/kg, ip after 1 day; assay type: organism-based, CCRF S-180; parameters: dose 10 mg/kg, route intraperitoneal; conditions: in vivo, 24 h
Method in brief: (§3)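 S180 sarcoma-bearing mice, 10 per group, given i.p. doses of 10 or 20 mg/kg; survival followed after 1 day.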

Mus musculus [7] = experiment: Toxicity in mouse implanted with S180 cells at 20 mg/kg, ip after 1 day; assay type: organism-based, CCRF S-180; parameters: dose 20 mg/kg, route intraperitoneal; conditions: in vivo, 24 h; method in brief: as §3
[8] = Cell cycle arrest in HMEC1 cells assessed as accumulation at G2/M phase at 12.5 nM after 24 hrs by flow cytometry assay relative to control; assay type: functional, cell-based; conditions: Homo sapiens, HMEC-1
Method in brief: (§4)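 HMEC-1 cells treated 24 h at 6.25–100 nM, then cell cycle distribution (G1, G2/M, S percentages) determined by flow cytometry using standard propidium iodide staining; untreated cells as control.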

[9] = Cell cycle arrest in HMEC1 cells assessed as accumulation at S phase at 12.5 nM after 24 hrs by flow cytometry assay relative to control; assay type: functional, cell-based; conditions: Homo sapiens, HMEC-1; method in brief: as §4
[10] = Cell cycle arrest in HMEC1 cells assessed as accumulation at G1 phase at 100 nM after 24 hrs by flow cytometry assay relative to contro; assay type: functional, cell-based; conditions: Homo sapiens, HMEC-1; method in brief: as §4
[11] = Cell cycle arrest in HMEC1 cells assessed as accumulation at S phase at 100 nM after 24 hrs by flow cytometry assay relative to control; assay type: functional, cell-based; conditions: Homo sapiens, HMEC-1; method in brief: as §4
[12] = Cell cycle arrest in HMEC1 cells assessed as accumulation at G2/M phase at 6.25 nM after 24 hrs by flow cytometry assay relative to control; assay type: functional, cell-based; conditions: Homo sapiens, HMEC-1; method in brief: as §4
[13] = Cell cycle arrest in HMEC1 cells assessed as accumulation at G1 phase at 6.25 nM after 24 hrs by flow cytometry assay relative to control; assay type: functional, cell-based; conditions: Homo sapiens, HMEC-1; method in brief: as §4
[14] = Cell cycle arrest in HMEC1 cells assessed as accumulation at G2/M phase at 100 nM after 24 hrs by flow cytometry assay relative to control; assay type: functional, cell-based; conditions: Homo sapiens, HMEC-1; method in brief: as §4
[15] = Cell cycle arrest in HMEC1 cells assessed as accumulation at G1 phase at 12.5 nM after 24 hrs by flow cytometry assay relative to control; assay type: functional, cell-based; conditions: Homo sapiens, HMEC-1; method in brief: as §4
[16] = Cell cycle arrest in HMEC1 cells assessed as accumulation at S phase at 50 nM after 24 hrs by flow cytometry assay relative to control; assay type: functional, cell-based; conditions: Homo sapiens, HMEC-1; method in brief: as §4
[17] = Cell cycle arrest in HMEC1 cells assessed as accumulation at G2/M phase at 25 nM after 24 hrs by flow cytometry assay relative to control; assay type: functional, cell-based; conditions: Homo sapiens, HMEC-1; method in brief: as §4
[18] = Cell cycle arrest in HMEC1 cells assessed as accumulation at G1 phase at 50 nM after 24 hrs by flow cytometry assay relative to control; assay type: functional, cell-based; conditions: Homo sapiens, HMEC-1; method in brief: as §4
[19] = Cell cycle arrest in HMEC1 cells assessed as accumulation at G2/M phase at 50 nM after 24 hrs by flow cytometry assay relative to control; assay type: functional, cell-based; conditions: Homo sapiens, HMEC-1; method in brief: as §4
[20] = Cell cycle arrest in HMEC1 cells assessed as accumulation at S phase at 25 nM after 24 hrs by flow cytometry assay relative to control; assay type: functional, cell-based; conditions: Homo sapiens, HMEC-1; method in brief: as §4
[21] = Cell cycle arrest in HMEC1 cells assessed as accumulation at S phase at 6.25 nM after 24 hrs by flow cytometry assay relative to control; assay type: functional, cell-based; conditions: Homo sapiens, HMEC-1; method in brief: as §4
[22] = Cell cycle arrest in HMEC1 cells assessed as accumulation at G1 phase at 25 nM after 24 hrs by flow cytometry assay relative to control; assay type: functional, cell-based; conditions: Homo sapiens, HMEC-1; method in brief: as §4
Mus musculus [23] = experiment: Effect on body weight in mouse implanted with S180 cells at 50 mg/kg, ip after 2 days; assay type: functional, CCRF S-180; conditions: route intraperitoneal
Method in brief: (§5)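 Mouse S180 sarcoma transplant model; drug given i.p. daily, with an NS-treated control group (n = 20) and 10 mice per treated group. At the end, animals were euthanized and tumors excised and weighed. Inhibition rate is relative to the control. Body weight and surviving mouse numbers were recorded at the start and end. Significance was set at p < 0.01.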

CCRF S-180 [24] = experiment: Antitumor activity in mouse implanted with S180 cells at 50 mg/kg, ip after 2 days; assay type: functional; conditions: CCRF S-180, ip, 48 h, route intraperitoneal; method in brief: as §5
Mus musculus [25] = experiment: Toxicity in mouse implanted with S180 cells at 50 mg/kg, ip after 2 days; assay type: organism-based, CCRF S-180; parameters: dose 50 mg/kg, route intraperitoneal; conditions: in vivo, 48 h; method in brief: as §5

**Q.** With `COc1cc(-c2nnsc2-c2ccc(F)cc2)cc(OC)c1OC` as the compound, how does the IC50 [1] read?
**A.** > 1000 nM

**Q.** What about the IC50 (HCT-116) of the same compound?
**A.** > 1000 nM

**Q.** For `COc1ccc(-c2nnsc2-c2cc(OC)c(OC)c(OC)c2)cc1[N+](=O)[O-]`, which IC50 [1] is on record?
**A.** > 1000 nM

**Q.** And the IC50 (HCT-116)?
**A.** > 1000 nM

**Q.** What about the IC50 (HL-60) of the same compound?
**A.** > 1000 nM

**Q.** Which inhibition in vivo at 100 mg/kg (CCRF S-180 [2]) does the source give for `COc1ccc(-c2snnc2-c2cc(OC)c(OC)c(OC)c2)cc1[N+](=O)[O-]` here?
**A.** 64.2%

**Q.** What about the IC50 [1] of the same compound?
**A.** 26.4 nM

**Q.** And the Activity (HMEC-1 [3])?
**A.** Active

**Q.** What about the Activity (Mus musculus [4]) of the same compound?
**A.** 21.8 g

**Q.** And the IC50 (HCT-116)?
**A.** 30.2 nM

**Q.** What about the IC50 (Tubulin) of the same compound?
**A.** 2130 nM

**Q.** And the IC50 (HL-60)?
**A.** 13.4 nM

**Q.** And the Activity (HMEC-1 [5])?
**A.** Active

**Q.** What does the source list for `COc1ccc(-c2nnsc2-c2cc(OC)c(OC)c(OC)c2)cc1OC`?
**A.** IC50 [1]: > 1000 nM; IC50 (HCT-116): > 1000 nM; IC50 (HL-60): > 1000 nM

**Q.** For `COc1cc(-c2nnsc2-c2ccc3c(c2)OCO3)cc(OC)c1OC`, which IC50 [1] is on record?
**A.** 73.9 nM

**Q.** What about the IC50 (HCT-116) of the same compound?
**A.** 86.6 nM

**Q.** What about the IC50 (HL-60) of the same compound?
**A.** 50.2 nM

**Q.** Which results are given for `COc1ccc(-c2nnsc2-c2cc(OC)c(OC)c(OC)c2)cc1O`?
**A.** IC50 [1]: 41 nM; IC50 (HCT-116): 70.4 nM; IC50 (Tubulin): 860 nM; IC50 (HL-60): 40.9 nM

**Q.** For `COc1ccc(-c2snnc2-c2cc(OC)c(OC)c(OC)c2)cc1N`, which IC50 [1] is on record?
**A.** 2.5 nM

**Q.** What about the Activity (HMEC-1 [3]) of the same compound?
**A.** Active

**Q.** And the IC50 (HCT-116)?
**A.** 3.7 nM

**Q.** And the IC50 (Tubulin)?
**A.** 680 nM

**Q.** What about the Activity (Mus musculus [6]) of the same compound?
**A.** Toxic

**Q.** What about the Activity (Mus musculus [7]) of the same compound?
**A.** Toxic

**Q.** What about the IC50 (HL-60) of the same compound?
**A.** 1.8 nM

**Q.** What about the Activity (HMEC-1 [5]) of the same compound?
**A.** Active

**Q.** Which results are given for `COc1ccc(-c2nnsc2-c2cc(OC)c(OC)c(OC)c2)cc1`?
**A.** IC50 [1]: > 1000 nM; IC50 (HCT-116): 616 nM; IC50 (HL-60): 537 nM

**Q.** With `COc1ccc(-c2snnc2-c2cc(OC)c(OC)c(OC)c2)cc1OC` as the compound, how does the Activity [8] read?
**A.** 25%

**Q.** And the IC50 [1]?
**A.** 75.8 nM

**Q.** What about the Activity [9] of the same compound?
**A.** 40%

**Q.** What about the Activity [10] of the same compound?
**A.** 1%

**Q.** What about the Activity [11] of the same compound?
**A.** 21%

**Q.** What about the Activity [12] of the same compound?
**A.** 24%

**Q.** What about the Activity [13] of the same compound?
**A.** 36%

**Q.** What about the Activity [14] of the same compound?
**A.** 78%

**Q.** What about the IC50 (HCT-116) of the same compound?
**A.** 50.9 nM

**Q.** And the Activity [15]?
**A.** 35%

**Q.** What about the Activity [16] of the same compound?
**A.** 27%

**Q.** What about the IC50 (Tubulin) of the same compound?
**A.** 720 nM

**Q.** What about the Activity [17] of the same compound?
**A.** 33%

**Q.** What about the Activity [18] of the same compound?
**A.** 12%

**Q.** And the Activity [19]?
**A.** 61%

**Q.** What about the Activity [20] of the same compound?
**A.** 29%

**Q.** And the IC50 (HL-60)?
**A.** 60.9 nM

**Q.** And the Activity [21]?
**A.** 40%

**Q.** And the Activity [22]?
**A.** 38%

**Q.** With `O=c1[nH]cc(F)c(=O)[nH]1` [FLUOROURACIL] as the compound, how does the Activity (Mus musculus [23]) read?
**A.** 23 g

**Q.** What about the inhibition in vivo at 50 mg/kg (CCRF S-180 [24]) of the same compound?
**A.** 80.4%

**Q.** And the Activity (Mus musculus [25])?
**A.** Non-toxic
